# Screens as filed in PubChem BioAssay.
# PG9 binder: PG9 antibody binding by small molecule. TR-FRET gp120-PG9 antibody binding. inhibition, % at 6.7 µM. 0.43% of 360,000 active; in the data active = inhibition above about 8.5%
# Rin1-Abl PPI inh: inhibitors of human Rin1-Abl protein interaction | AID 588664 | TR-FRET Rin1/Abl binding, biochemical | P00519+Q13671 | inhibition, % at 7.35 µM | 0.4% of 360,000 active; in the data active = inhibition above about 5%, passing the limit was not always enough
# Target sequence (P00519 whole entry, looked up): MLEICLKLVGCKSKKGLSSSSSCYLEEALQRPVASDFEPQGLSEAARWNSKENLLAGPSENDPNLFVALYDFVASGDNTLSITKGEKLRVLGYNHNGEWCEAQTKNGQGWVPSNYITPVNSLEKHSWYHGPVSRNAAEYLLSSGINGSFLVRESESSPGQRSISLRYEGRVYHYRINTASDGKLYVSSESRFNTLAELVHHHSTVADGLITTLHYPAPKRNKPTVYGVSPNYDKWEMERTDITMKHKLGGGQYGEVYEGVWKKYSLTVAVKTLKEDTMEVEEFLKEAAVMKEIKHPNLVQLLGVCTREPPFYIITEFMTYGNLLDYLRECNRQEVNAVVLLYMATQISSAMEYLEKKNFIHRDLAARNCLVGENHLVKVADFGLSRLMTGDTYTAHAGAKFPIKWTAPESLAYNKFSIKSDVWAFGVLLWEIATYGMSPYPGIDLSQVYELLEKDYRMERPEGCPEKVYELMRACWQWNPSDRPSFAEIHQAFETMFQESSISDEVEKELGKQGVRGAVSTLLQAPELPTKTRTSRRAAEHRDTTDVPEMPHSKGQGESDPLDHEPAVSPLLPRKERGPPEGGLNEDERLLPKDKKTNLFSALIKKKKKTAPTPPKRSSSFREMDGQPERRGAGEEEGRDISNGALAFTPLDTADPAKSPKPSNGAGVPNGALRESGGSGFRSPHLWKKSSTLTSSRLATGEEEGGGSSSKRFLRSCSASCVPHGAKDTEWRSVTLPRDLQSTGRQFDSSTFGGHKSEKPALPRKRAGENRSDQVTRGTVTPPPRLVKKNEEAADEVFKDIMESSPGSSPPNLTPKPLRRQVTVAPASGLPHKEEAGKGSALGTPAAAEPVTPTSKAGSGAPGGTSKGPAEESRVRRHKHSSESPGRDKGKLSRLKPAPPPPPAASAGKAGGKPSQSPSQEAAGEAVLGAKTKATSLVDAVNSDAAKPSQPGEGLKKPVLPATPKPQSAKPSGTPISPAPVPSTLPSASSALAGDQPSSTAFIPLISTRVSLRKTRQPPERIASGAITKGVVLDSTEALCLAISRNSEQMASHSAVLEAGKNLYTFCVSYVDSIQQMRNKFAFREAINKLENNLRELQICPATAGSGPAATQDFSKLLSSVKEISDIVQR
# Target sequence (Q13671 whole entry, looked up): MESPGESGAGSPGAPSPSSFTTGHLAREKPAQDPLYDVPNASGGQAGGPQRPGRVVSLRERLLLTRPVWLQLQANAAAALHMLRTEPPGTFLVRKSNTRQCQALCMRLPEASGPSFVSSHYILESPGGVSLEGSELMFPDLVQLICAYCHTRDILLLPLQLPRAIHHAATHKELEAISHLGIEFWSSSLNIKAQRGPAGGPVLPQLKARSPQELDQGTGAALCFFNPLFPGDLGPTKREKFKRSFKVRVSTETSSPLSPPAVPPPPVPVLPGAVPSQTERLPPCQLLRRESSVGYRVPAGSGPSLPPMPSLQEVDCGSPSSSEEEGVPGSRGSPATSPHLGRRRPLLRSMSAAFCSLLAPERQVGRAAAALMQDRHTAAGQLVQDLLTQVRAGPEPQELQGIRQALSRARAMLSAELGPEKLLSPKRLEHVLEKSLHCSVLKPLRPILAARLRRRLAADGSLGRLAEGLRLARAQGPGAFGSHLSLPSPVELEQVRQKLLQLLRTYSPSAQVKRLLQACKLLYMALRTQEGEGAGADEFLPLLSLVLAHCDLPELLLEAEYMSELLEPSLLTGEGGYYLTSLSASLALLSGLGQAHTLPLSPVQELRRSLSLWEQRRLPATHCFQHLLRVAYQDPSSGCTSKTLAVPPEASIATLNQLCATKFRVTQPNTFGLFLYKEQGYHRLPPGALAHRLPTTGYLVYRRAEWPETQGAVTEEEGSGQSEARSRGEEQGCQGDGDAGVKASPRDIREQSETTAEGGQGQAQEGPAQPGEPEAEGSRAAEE
# Tb MetRS inh: blocks T. brucei methionyl-tRNA synthetase activity | purified T. brucei MetRS, ATP depletion, Kinase-Glo luminescence | inhibition, % at 11.9 µM | 0.4% of 360,000 active;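 active = inhibition above a per-plate cutoff of the control wells' mean inhibition plus 3 SD, cut at about 5.5% in these data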;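 note: 0% = DMSO wells median and 100% = median of wells with control inhibitor compound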
#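 Test system: purified T. brucei MetRS enzyme. Also added: ATP, methionine and E. coli bulk tRNA substrates. Compound: 11.9 µM single point. Schedule: 15 min enzyme-compound preincubation, 2 h reaction, 10 min detection, 25 °C. Signal: luciferase luminescence of residual ATP, Kinase-Glo. Evaluation: percent inhibition versus plate control medians. Controls: DMSO wells, low control.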
# NR1D1 modulator: Rev-erb alpha (human) modulation; P20393; Rev-erbα–FITC-DNA binding, fluorescence polarization, 90 min; activity, % at 10 µM; 0.79% of 370,000 active;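 active = activity above about 14%, limit read from the data; passing the limit was not always enough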;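 note: 0% = DMSO wells with 35 nM protein and 100% = DMSO wells with 750 nM protein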
# Tb MetRS conf: confirmation of Trypanosoma brucei MetRS inhibitors. shares compounds with Tb MetRS inh. T. brucei MetRS enzyme, luminescence (ATP depletion). inhibition, % at 11.9 µM. 93% of 1,400 active. AID 624412; in the data active = inhibition above about 7%
# Jurkat cytotox: Jurkat T cell cytotoxicity for MetRS hits. shares compounds with Tb MetRS inh. inhibition, % at 8.3 µM. AID 624413. 12% of 1,400 active. Jurkat cells viability, ATP luminescence; in the data active = inhibition above about 15%;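 note: 0% = vehicle and 100% = reference inhibitor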
# Tb MetRS inh FP: T. brucei MetRS inhibition, orthogonal assay; shares compounds with Tb MetRS inh; purified T. brucei MetRS, fluorescence polarization; inhibition, % at 11.9 µM; 44% of 1,400 active; AID 651607; in the data active = inhibition above about 17%;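 note: 0% = vehicle wells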
# * hit, by the source's call; . = not tested or not shown. In the library only some 1.8% were active in any assay of this set; here they are far more common.
SMILES,PG9 binder,Rin1-Abl PPI inh,Tb MetRS inh,NR1D1 modulator,Tb MetRS conf,Jurkat cytotox,Tb MetRS inh FP
CCOC(=O)C1=C(C(=O)OCC)C2N(Cc3ccc(C#N)cc3)c3ccccc3[C@@]23C[C@@H](C(=O)OC)N(S(=O)(=O)c2ccc(C)cc2)C3=N1 (some centres not stated),-1,.,.,6,.,.,.
COc1ccc(-c2nc(SC(C)C(=O)NC3CC3)n[nH]2)cc1 (configuration not stated),1,1,0,-2,.,.,.
CC(C)NC(=O)CCCOc1ccc(Cl)cc1Cl,2,-3,6.3*,-4,11*,-11,-2
COc1ccc(N2CCN(CCCNC(=O)C(=O)c3c(C)[nH]c4ccccc34)CC2)cc1,-2,2,5.9*,-4,18*,-2,8
CCCCN(C)c1nc(C)nc2c1nnn2Cc1ccccc1,.,.,.,-4,.,.,.
CCC(=O)c1c[nH]c(C(=O)NCc2cccc(C(F)(F)F)c2)c1,0,2,6.0*,-6,12*,5,9
Nc1nc(COC(=O)C2CC(=O)N(Cc3ccccc3Cl)C2)nc(Nc2ccccc2)n1 (configuration not stated),-1,-3,-1,-3,.,.,.
Nc1ccc(N2CCOCC2)c2nonc12,-5,-1,26*,2,4,-5,1
NC(=S)N/N=C/c1ccc2ccccc2c1,0,-3,0,6,.,.,.
CC(C)Cc1nnc(NC(=O)Nc2ccccc2)s1,0,-2,16*,6,32*,-4,11
CCN(CC)C(=O)CCCOc1ccc(Cl)cc1Cl,-1,2,9.1*,-4,16*,13,5
COc1cccc(/C=C2\CC3(OC(=O)C(C)(C)C)CCCN2C3)c1 (configuration not stated),.,.,.,2,.,.,.
O=C(Nc1cccc(Cl)c1)OC1CCC12CCC(c1ccccc1)CC2 (configuration not stated),.,.,.,-3,.,.,.
O=C1CC(N2CCC(c3nc4ccccc4o3)CC2)C(=O)N1c1cc(Cl)cc(Cl)c1 (configuration not stated),1,-3,6.0*,3,2,3,-6
O=C(CSc1nc2ccc(Cl)cc2[nH]1)NC1CCCC1,-3,3,14*,2,33*,1,14
CCOC(=O)c1nnn(CC(=O)NC(=O)Nc2ccccc2)c1C(=O)OCC,0,-3,7.3*,3,20*,-8,6
O=C(Cc1ccccc1)NCCc1ccc(Cl)cc1Cl,.,-5,0,.,.,.,.
COC(=O)[C@]12C=CCN1[C@@H](c1ccc(Cl)cc1)c1c(c3ccccc3n1S(=O)(=O)c1ccc(C)cc1)C2,.,.,.,-2,.,.,.
COc1cccc(-c2nc(CS(=O)(=O)CC(=O)Nc3ccccc3C)c(C)o2)c1,3,-1,0,1,.,.,.
O=c1c(OC2OC(CO)C(O)C(O)C2OC2OC(CO)C(O)C(O)C2O)c(-c2ccc(O)cc2)oc2cc(O)cc(O)c12 (configuration not stated),-1,12,7.1*,-15,22*,-3,23*
O=C(NC1CCCCN(Cc2cccc(Cl)c2)C1=O)c1cccs1 (configuration not stated),.,.,.,-5,.,.,.
COC(=O)C1CCN(CC(=O)Nc2ccc3c(c2)OCCO3)CC1,-1,0,0,-3,.,.,.
Cc1[nH]c2ccc(Br)cc2c(=O)c1CN1CCCCC1,0,-4,34*,0,55*,-7,27*
CC(=O)c1cccc(-c2ccnc3c2CC(C(=O)Nc2ccccc2)O3)c1 (configuration not stated),0,-2,0,6,.,.,.
CN(C)S(=O)(=O)N1CCN(CC(O)COc2ccc3cc(Br)ccc3c2)CC1 (configuration not stated),1,1,0,1,.,.,.
SMILES,PG9 binder,Rin1-Abl PPI inh,Tb MetRS inh,NR1D1 modulator,Tb MetRS conf,Jurkat cytotox,Tb MetRS inh FP
CC(C)C[C@H](NC1(C(=O)NCCc2c[nH]c3ccccc23)CCC1)C(=O)NCCCc1ccccc1,.,.,.,-4,.,.,.
O=C(CC1SC(=Nc2ccccc2)N(Cc2ccccn2)C1=O)Nc1ccc(Br)cc1 (configuration not stated),1,6,19*,5,38*,3,16
Cc1cc(C(=O)NCC(=O)Nc2c(C)cccc2C)c2ccccc2n1,-2,7,11*,-4,3,0,-2
COc1ccc(NC(=O)c2ccc(-n3cncn3)c([N+](=O)[O-])c2)cc1OC,-2,2,15*,-6,59*,3,33*
N#Cc1ccc(Sc2nc3ccccc3[nH]2)cc1C#N,-1,-3,17*,-3,29*,0,14
c1ccc(CN2CCC(CNc3ncnc4ccccc34)C2)cc1 (configuration not stated),2,-2,6.2*,-2,28*,27*,16
COc1ccc(CN=C2Nc3ccccc3CS2)cc1,-2,-4,7.7*,-3,25*,4,3
CC(C)OCCCN1CC(=O)N2C(c3cccc([N+](=O)[O-])c3)c3[nH]c4ccccc4c3C[C@H]2C1=O (some centres not stated),-1,3,93*,0,95*,5,85*
CC[C@@H]([C@H](C)O)n1ncn(-c2ccc(N3CCN(c4ccc(OC[C@@H]5CO[C@@](Cn6cncn6)(c6ccc(F)cc6F)C5)cc4)CC3)cc2)c1=O,.,.,.,-1,.,.,.
NCCN1CCN(CC(=O)N2c3ccccc3C(=O)Nc3cccnc32)CC1,2,0,0,-3,.,.,.
C=CCn1c(NC(=O)c2ccccc2Cl)c(C#N)c2nc3ccccc3nc21,3,5,6.8*,-1,0,-2,6
COc1cccc(CNc2ncnc3cc(Cl)ccc23)c1,0,4,12*,7,20*,14,5
Oc1ccc(N=Nc2ccc(Br)cc2)c(O)c1,-2,5,-1,8,.,.,.
CCn1c(N2CCN(CC(=O)c3c[nH]c4ccccc34)CC2)nc2c1c(=O)[nH]c(=O)n2C,0,-5,7.8*,-2,19*,0,5
O=C(COC(=O)c1cnccn1)Nc1ncc(C(F)(F)F)cc1Cl,-2,1,0,-1,.,.,.
COc1cc(Br)c(CCNC(=O)c2ccco2)cc1OC,-2,3,1,-3,.,.,.
NS(=O)(=O)c1ccc(NS(=O)(=O)c2ccc(NC(=O)c3ccc(-c4ccccc4)cc3)cc2)cc1,1,-6,0,-6,.,.,.
O=C(CCCCn1c(=O)[nH]c2ccccc2c1=O)N1CCN(c2cccc(C(F)(F)F)c2)CC1,0,4,12*,-1,14*,8,5
Cc1ccc(CN2CCC(c3nc4ccc(Cl)cc4[nH]3)CC2)cc1,-1,3,8.2*,-8,25*,12,8
C[C@H]1[C@@H](OC(=O)Nc2ccc(Br)cc2)CC[C@@]23CCCN2C(=O)CCC[C@@H]13,.,.,.,-4,.,.,.
